Results of several laboratories.
Each line is one published result; the experiments were not run side by side.
Target: Mitogen-activated protein kinase kinase kinase 5 (MAP3K5, Homo sapiens, UniProt Q99683)
One construct used (Q99683 1-1374): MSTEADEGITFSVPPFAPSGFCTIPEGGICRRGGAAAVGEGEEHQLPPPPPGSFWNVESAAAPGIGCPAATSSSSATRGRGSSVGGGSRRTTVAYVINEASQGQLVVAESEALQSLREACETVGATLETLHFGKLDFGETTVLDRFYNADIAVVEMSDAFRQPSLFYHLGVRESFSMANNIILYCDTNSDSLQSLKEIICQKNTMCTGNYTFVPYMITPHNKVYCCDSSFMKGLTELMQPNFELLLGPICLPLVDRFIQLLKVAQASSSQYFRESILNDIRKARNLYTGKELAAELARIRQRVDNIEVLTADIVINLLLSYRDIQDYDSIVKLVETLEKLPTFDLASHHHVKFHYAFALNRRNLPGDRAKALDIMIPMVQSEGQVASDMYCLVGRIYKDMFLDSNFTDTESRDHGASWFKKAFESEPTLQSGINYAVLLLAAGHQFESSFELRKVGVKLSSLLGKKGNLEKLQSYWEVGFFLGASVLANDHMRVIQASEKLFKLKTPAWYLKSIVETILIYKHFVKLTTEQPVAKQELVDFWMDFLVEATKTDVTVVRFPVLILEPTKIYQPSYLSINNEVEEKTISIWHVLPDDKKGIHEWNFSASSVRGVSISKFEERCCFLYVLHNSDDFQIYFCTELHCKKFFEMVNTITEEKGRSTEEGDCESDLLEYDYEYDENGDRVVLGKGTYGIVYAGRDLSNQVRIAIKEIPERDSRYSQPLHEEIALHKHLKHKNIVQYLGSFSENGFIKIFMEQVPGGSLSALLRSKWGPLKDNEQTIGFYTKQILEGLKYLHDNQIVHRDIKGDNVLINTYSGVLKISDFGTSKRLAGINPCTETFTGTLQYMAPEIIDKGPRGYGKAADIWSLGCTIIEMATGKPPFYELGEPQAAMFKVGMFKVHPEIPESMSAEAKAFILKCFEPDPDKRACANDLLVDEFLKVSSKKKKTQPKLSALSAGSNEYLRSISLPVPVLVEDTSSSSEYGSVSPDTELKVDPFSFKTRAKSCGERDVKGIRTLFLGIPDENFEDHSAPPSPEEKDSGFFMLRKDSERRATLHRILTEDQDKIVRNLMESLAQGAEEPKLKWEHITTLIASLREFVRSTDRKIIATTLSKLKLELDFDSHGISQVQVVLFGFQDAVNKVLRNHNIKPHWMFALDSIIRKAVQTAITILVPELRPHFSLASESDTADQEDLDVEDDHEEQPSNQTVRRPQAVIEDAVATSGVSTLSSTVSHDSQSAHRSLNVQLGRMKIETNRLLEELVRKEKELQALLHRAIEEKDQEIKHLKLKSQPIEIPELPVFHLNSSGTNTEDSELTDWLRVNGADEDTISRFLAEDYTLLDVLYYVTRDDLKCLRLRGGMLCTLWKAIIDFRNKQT

N[C@H]1CCN(c2nccc(-c3cnn4ncccc34)n2)C1 — remaining binding (binding; 1 µM): 99%
Cc1cc(C)c(-n2ccn3nc(-c4cccnc4)cc23)cc1NC(=O)c1cc(C#N)cc(S(F)(F)(F)(F)F)c1 — remaining binding (cell-free assay; competition with immobilised ligand; 0.1 µM): 100%
C[C@H]1CCN(c2nccc(-c3cnn4ncccc34)n2)C1 — remaining binding (binding; 1 µM): 100%
O=C(NCCCN1CCOCC1)c1ccc(Nc2nccc(-c3cc4ccccc4s3)n2)cc1 — remaining binding (binding; competition with immobilised ligand; 1 µM): 100%
O=C(O)[C@@H]1[C@@H](Cn2nnc3ccccc3c2=O)CC[C@H]1C(=O)c1ccc(OCCC2CCOCC2)cc1 — remaining binding (cell-free assay; competition with immobilised ligand; 1 µM): 94%
COc1cnc(Nc2cccc(S(N)(=O)=O)c2)nc1N1CCN(c2ccccc2)C(=O)C1 — remaining binding (binding; competition with immobilised ligand; 1 µM): 100%
O=C(c1ccc(Nc2ncc(Cl)c(-c3cc4ccccc4s3)n2)cc1)N1CCC(N2CCCC2)CC1 — remaining binding (binding; competition with immobilised ligand; 1 µM): 100%
CCN1CCN(Cc2ccc(C(=O)Nc3ccc(C)c(Oc4ccc5c(c4)CC(=O)N5)c3)cc2C(F)(F)F)CC1 — remaining binding (binding; competition with immobilised ligand; 1 µM): 100%
CN(C)c1ncc(F)c(-c2cnn3ncccc23)n1 — remaining binding (binding; 1 µM): 100%
C[C@@H](c1ccc(-n2cnc3c(N)ncnc32)cc1)N1CCc2nn(C)c(Cc3ccccc3)c2C1=O — remaining binding (binding; competition with immobilised ligand; 0.1 µM): 95%
O=C(NCC1CCOCC1)c1n[nH]cc1NC(=O)c1c(F)cccc1F — remaining binding (binding; competition with immobilised ligand; 1 µM): 87%
COc1cc(-c2cn(C3CCc4ccccc4N(CC(F)(F)F)C3=O)nn2)ccc1-n1ccc(C)n1 (stereo not drawn) — remaining binding (cell-free assay; competition with immobilised ligand; 1 µM): 100%
CC1CCCN1c1nccc(-c2cnn3ncccc23)n1 (stereo not drawn) — remaining binding (binding; 1 µM): 79%
COc1cnc(Nc2cccc(S(N)(=O)=O)c2)nc1N1CCN(c2ccccc2)CC1 — remaining binding (binding; competition with immobilised ligand; 1 µM): 100%
CNC(=O)Nc1ccc2c(c1)CC[C@@]21OC(=O)N(CC(=O)N(Cc2ccc(F)cc2)[C@@H](C)C(F)(F)F)C1=O — remaining binding (cell-free assay; competition with immobilised ligand; 1 µM): 94%
Cc1cnc(Nc2ccc(C(=O)N3CCC(N4CCCC4)CC3)cc2)nc1-c1cc2ccccc2s1 — remaining binding (binding; competition with immobilised ligand; 1 µM): 100%
F[C@@H]1CCN(c2nccc(-c3cnn4ncccc34)n2)C1 — remaining binding (binding; 1 µM): 83%
CCCOc1ccc([C@@H]2[C@@H](C(=O)O)[C@H](c3ccc4c(c3)OCO4)CN2CC(=O)Nc2c(CC)cccc2CC)cc1 — remaining binding (cell-free assay; competition with immobilised ligand; 1 µM): 97%
COc1ncc2cc3ccccc3nc2c1C#N — remaining binding (cell-free assay; competition with immobilised ligand; 5 µM): 96%
C[C@@H]1CN(c2cc(-c3nn(C)c4ccc(OC5(C)CC5)cc34)ncn2)C[C@H](C)O1 — remaining binding (cell-free assay; competition with immobilised ligand; 1 µM): 100%
CN(C)c1nccc(-c2cnn3ncccc23)n1 — remaining binding (binding; 1 µM): 87%
